Measured values pooled from the literature.
Compare with care: the assays were run in different laboratories.
Target: Serine/threonine-protein kinase NLK (NLK, Homo sapiens, UniProt Q9UBE8)
Residues used in one study (Q9UBE8 1-527): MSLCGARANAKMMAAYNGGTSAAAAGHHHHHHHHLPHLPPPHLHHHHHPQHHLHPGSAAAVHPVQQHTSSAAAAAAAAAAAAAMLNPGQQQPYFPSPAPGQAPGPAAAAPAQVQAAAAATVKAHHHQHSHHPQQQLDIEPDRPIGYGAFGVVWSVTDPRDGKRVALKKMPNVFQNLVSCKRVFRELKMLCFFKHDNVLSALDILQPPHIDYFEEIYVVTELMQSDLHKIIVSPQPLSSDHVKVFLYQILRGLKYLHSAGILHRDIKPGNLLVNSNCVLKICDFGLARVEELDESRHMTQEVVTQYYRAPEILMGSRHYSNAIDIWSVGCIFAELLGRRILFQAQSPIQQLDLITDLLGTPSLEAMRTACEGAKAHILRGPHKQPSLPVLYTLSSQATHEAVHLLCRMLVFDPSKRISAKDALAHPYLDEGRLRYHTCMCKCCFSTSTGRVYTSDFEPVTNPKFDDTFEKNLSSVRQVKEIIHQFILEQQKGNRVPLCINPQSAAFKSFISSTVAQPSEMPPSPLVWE

Cc1ccc(Nc2nccc(N(C)c3ccc4c(C)n(C)nc4c3)n2)cc1S(N)(=O)=O
inhibition (enzyme activity; inhibitor; 10 µM): 67%

O=C(Nc1cnn(-c2csc(C(=O)NC3COC3)c2)c1)Nc1ccccc1Cl
remaining activity (enzyme activity; inhibitor; 5 µM): 99.5%

N#CCCc1ccc2c(c1)-c1[nH]c3ccc([N+](=O)[O-])cc3c1CC(=O)N2
remaining signal (cell-free assay; 0.5 µM): 89.7%

CC(C)(O)[C@H]1CC[C@H](Nc2ccc3ncc(-c4cccc(C(F)(F)F)c4)n3n2)CC1
remaining activity (enzyme activity; inhibitor; 1 µM): 93.3%

CC(C)(O)c1cncc(-c2nc3ccc(F)cc3n2C2CC2)c1
remaining binding (cell-free assay; competition with immobilised ligand; 1 µM): 100%

O=C(Nc1cnn(-c2csc(C(=O)NC3COC3)c2)c1)Nc1c(F)cccc1Cl
remaining activity (enzyme activity; inhibitor; 5 µM): 87.4%

Cn1cncc1C1=CN(c2ncnc3[nH]cnc23)CCS1
inhibition (enzyme activity; inhibitor; radiometric; 2 µM): 43%

O=S(=O)(NC1CCC(c2cc(F)ccc2F)(S(=O)(=O)c2ccc(Cl)cc2)CC1)C(F)(F)F (stereo not shown)
remaining binding (cell-free assay; competition with immobilised ligand; 1 µM): 100%

CC(C)(C)c1nc2c(s1)c1nc(N)ncc1c1ccc(NS(=O)(=O)c3c(F)cccc3F)c(F)c12
remaining activity (enzyme activity; inhibitor; radiometric; 1 µM): 91%

NS(=O)(=O)c1cc(NC(=O)Cc2ccccc2)ccc1Oc1cccc(Cl)c1
remaining binding (cell-free assay; competition with immobilised ligand; 1 µM): 100%

Cc1cc(NC(=O)c2cccc3cc(-c4cccc5[nH]nc(N)c45)ccc23)ccc1F
activity vs control (enzyme activity; inhibitor; 0.1 µM): 97%

CCCOc1ccc(OC)c(F)c1C(=O)c1ccc(C(=O)N[C@@H]2CNC[C@H]2NC(=O)c2ccc3[nH]ncc3c2)cc1
remaining activity (enzyme activity; inhibitor; 10 µM): 59%

CNC(=O)c1cc(Oc2ccc(NC(=O)Nc3ccc(Cl)c(C(F)(F)F)c3)cc2)ccn1
inhibition (enzyme activity; inhibitor; 0.3 µM): -5%

O=C1NC(=O)c2cc(Nc3ccc(F)cc3)c(Nc3ccc(F)cc3)cc21
remaining signal (cell-free assay; 0.5 µM): 103%

CS(=O)(=O)c1cc(C2(NC(=O)c3cncc4c3cnn4-c3ccc(F)cc3)CC2)ccn1
remaining binding (cell-free assay; competition with immobilised ligand; 1 µM): 100%

Fc1cccc(-n2cnc3c(NCc4nc5c(F)c(F)ccc5[nH]4)nc(N4CCOCC4)nc32)c1
binding vs control (binding; competition with immobilised ligand; 10 µM): 98%

CCN(CC)CCNC(=O)c1c(C)[nH]c(/C=C2\C(=O)Nc3ccc(F)cc32)c1C
inhibition (enzyme activity; inhibitor; 10 µM): 7%

COc1cc(-c2cn(C3CCc4c(F)cccc4N(CC(F)(F)F)C3=O)nn2)ccc1-n1cnc(C)c1 (stereo not shown)
remaining binding (cell-free assay; competition with immobilised ligand; 1 µM): 100%

CCCS(=O)(=O)Nc1ccc(F)c(C(=O)c2c[nH]c3ncc(-c4ccc(Cl)cc4)cc23)c1F
inhibition (enzyme activity; inhibitor; 1 µM): < 10%
